From ChEMBL document CHEMBL1143164, “Synthesis and structure-activity relationships of ring-opened 17-hydroxywortmannins: potent phosphoinositide 3-kinase inhibitors with improved properties and anticancer efficacy” (J Med Chem, 2008)
Active and inactive are the calls of the source. The calls are words filed in the database; no cut-off is given here.

Assays:
[1] = molecular target: Ribosomal protein S6 kinase beta-1 (Homo sapiens, UniProt P23443); assay: Inhibition of S6K1
[2] = molecular target: MAP kinase-activated protein kinase 2 (Homo sapiens, UniProt P49137); assay: Inhibition of MK2
[3] = Aqueous solubility of the compound; format: physicochemical
[4] = Volume of distribution in mouse at 5 mg/kg, iv; format: ADME, organism-based; parameters: dose 5 mg/kg, route intravenous; conditions: in vivo, read-out: Vdss
Procedure, shortened: (§1)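 Nude mice received a single intravenous bolus of 5 mg/kg. Plasma levels of parent and the 11-deacetylated metabolite were followed over time to derive clearance, volume of distribution and half-life.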

[5] = molecular target: Serine/threonine-protein kinase mTOR (Homo sapiens, UniProt P42345); assay: Inhibition of mTOR
[6] = molecular target: T1, Phosphatidylinositol 4,5-bisphosphate 3-kinase catalytic subunit alpha isoform (Homo sapiens, UniProt P42336); assay: Inhibition of PI3K mediated S6K phosphorylation in PTEN negative human U87MG cells at 30 ng/ml; format: cell-based; conditions: U-87MG ATCC
Procedure, shortened: (§2)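 PTEN-negative U87MG cells were plated in six-well plates for 24 h, then treated in growth medium for 6 h against a DMSO control. PI3K pathway phosphorylation was then assessed.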

[7] = molecular target: T2, Inhibitor of nuclear factor kappa-B kinase subunit beta (Homo sapiens, UniProt O14920); assay: Inhibition of IKK-beta
T2 sequence (O14920 whole entry): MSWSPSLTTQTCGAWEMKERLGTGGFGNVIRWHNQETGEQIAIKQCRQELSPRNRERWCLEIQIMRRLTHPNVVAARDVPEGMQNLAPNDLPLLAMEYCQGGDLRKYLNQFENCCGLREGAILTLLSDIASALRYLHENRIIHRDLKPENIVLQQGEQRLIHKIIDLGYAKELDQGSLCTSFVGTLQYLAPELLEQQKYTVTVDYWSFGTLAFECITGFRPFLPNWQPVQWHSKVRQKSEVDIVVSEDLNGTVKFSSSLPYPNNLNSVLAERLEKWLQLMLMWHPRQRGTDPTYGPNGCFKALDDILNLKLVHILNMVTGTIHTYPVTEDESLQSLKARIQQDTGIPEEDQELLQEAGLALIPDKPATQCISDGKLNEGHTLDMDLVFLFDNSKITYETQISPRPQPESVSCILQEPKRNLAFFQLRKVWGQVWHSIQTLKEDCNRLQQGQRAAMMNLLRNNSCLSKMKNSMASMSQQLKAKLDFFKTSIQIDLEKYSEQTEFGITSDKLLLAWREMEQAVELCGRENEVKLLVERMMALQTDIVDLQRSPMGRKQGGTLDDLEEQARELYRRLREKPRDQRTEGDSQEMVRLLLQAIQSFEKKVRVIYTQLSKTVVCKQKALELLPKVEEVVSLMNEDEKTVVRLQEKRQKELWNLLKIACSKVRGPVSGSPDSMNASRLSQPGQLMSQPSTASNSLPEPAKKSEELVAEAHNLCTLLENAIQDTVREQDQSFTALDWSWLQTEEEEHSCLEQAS

[8] = molecular target: Tyrosine-protein kinase Lyn (Homo sapiens, UniProt P07948); assay: Inhibition of LYN
[9] = Half life in mouse at 5 mg/kg, iv; format: ADME, organism-based; parameters: dose 5 mg/kg, route intravenous; conditions: in vivo; procedure, shortened: as §1
[10] = molecular target: Vascular endothelial growth factor receptor 2 (Homo sapiens, UniProt P35968); assay: Inhibition of KDR
[11] = Antitumor activity against human U87MG cells xenografted mouse administered intravenously twice a week for two weeks; format: functional, U-87MG ATCC; conditions: U-87 MG, iv, 336 h, read-out: MED
Procedure, shortened: (§3)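 Nude mice bearing U87MG glioma xenografts; compound in PBS given intravenously on the stated schedule for 2 weeks. Tumor growth was monitored twice a week, and tumor volume was determined by a previously described method. Efficacy was expressed as minimum efficacious dose.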

[12] = Inhibition of GSK3
[13] = Inhibition of IGFR
[14] = molecular target: Phosphatidylinositol 4,5-bisphosphate 3-kinase catalytic subunit beta isoform (Homo sapiens, UniProt P42338); assay: Inhibition of PI3Kbeta
Procedure, shortened: (§4)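 Fluorescence polarization assay using purchased PI3K enzyme. It was stopped with TAMRA-labeled probe (10 nM) plus GST-GRP1 (40 nM), incubated 1–2 h, and FP was read.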

[15] = Antitumor activity against human U87MG cells xenografted mouse administered intravenously once a week for two weeks; format: functional, U-87MG ATCC; conditions: U-87 MG, iv, 336 h, read-out: MED; procedure, shortened: as §3
[16] = molecular target: Mitogen-activated protein kinase kinase kinase 8 (Homo sapiens, UniProt P41279); assay: Inhibition of Tpl2
[17] = molecular target: T3, Phosphatidylinositol 4,5-bisphosphate 3-kinase catalytic subunit delta isoform (Homo sapiens, UniProt O00329); assay: Inhibition of PI3Kdelta; procedure, shortened: as §4
T3 sequence (O00329 whole entry): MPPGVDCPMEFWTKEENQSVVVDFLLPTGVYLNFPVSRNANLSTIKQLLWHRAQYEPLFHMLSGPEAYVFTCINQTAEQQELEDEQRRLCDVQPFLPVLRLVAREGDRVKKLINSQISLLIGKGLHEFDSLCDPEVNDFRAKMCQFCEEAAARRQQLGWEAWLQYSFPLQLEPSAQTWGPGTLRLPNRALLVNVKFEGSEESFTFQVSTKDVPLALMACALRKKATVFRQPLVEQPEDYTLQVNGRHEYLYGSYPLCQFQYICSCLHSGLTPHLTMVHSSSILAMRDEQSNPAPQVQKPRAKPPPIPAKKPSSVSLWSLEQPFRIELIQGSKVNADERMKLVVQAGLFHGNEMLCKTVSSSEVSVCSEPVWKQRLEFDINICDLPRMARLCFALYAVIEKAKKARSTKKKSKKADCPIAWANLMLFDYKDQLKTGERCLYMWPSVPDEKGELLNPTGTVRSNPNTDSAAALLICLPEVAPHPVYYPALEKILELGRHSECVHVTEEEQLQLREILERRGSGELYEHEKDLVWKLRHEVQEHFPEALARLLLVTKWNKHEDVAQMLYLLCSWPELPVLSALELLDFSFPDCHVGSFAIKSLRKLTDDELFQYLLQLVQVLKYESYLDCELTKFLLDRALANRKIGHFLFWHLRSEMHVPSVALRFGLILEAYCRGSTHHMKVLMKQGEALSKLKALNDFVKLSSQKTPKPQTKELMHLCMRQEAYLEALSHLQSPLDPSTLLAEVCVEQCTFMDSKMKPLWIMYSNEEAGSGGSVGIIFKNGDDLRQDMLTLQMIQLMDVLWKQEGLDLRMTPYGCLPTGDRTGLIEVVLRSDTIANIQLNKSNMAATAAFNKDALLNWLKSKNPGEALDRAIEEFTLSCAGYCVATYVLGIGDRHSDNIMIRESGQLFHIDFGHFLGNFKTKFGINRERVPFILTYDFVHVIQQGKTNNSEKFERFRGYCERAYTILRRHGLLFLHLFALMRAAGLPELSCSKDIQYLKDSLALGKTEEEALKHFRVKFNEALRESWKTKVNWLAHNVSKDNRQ

[18] = Clearance in mouse at 5 mg/kg, iv; format: ADME, organism-based; parameters: dose 5 mg/kg, route intravenous; conditions: in vivo; procedure, shortened: as §1
[19] = molecular target: Phosphatidylinositol 4,5-bisphosphate 3-kinase catalytic subunit gamma isoform (Homo sapiens, UniProt P48736); assay: Inhibition of PI3Kgamma; procedure, shortened: as §4
[20] = molecular target: T1, Phosphatidylinositol 4,5-bisphosphate 3-kinase catalytic subunit alpha isoform; assay: Inhibition of PI3K expressed in Escherichia coli by microtiter plate-based fluorescence polarization assay
Procedure, shortened: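 Fluorescence polarization assay of PI3K activity with PIP2 substrate. Reactions contained 20 mM Hepes pH 7.5, 2 mM MgCl2, 0.05% CHAPS, 0.01% βME, 20 µM PIP2 and 25 µM ATP, and ran 15–30 min at room temperature. They were stopped with buffer holding 10 nM TAMRA-labeled probe and 40 nM GST-GRP1 (E. coli-expressed detector), then incubated 1–2 h before FP readout.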

LNCaP = assay: Growth inhibition of human LNCap cells; format: functional, cell-based
[21] = molecular target: Dual specificity mitogen-activated protein kinase kinase 1 (Homo sapiens, UniProt Q02750); assay: Inhibition of MEK1
[22] = molecular target: RAC-alpha serine/threonine-protein kinase (Homo sapiens, UniProt P31749); assay: Inhibition of AKT1
[23] = molecular target: T1, Phosphatidylinositol 4,5-bisphosphate 3-kinase catalytic subunit alpha isoform; assay: Inhibition of PI3K mediated AKT phosphorylation in PTEN negative human U87MG cells at 30 ng/ml; format: cell-based; conditions: U-87MG ATCC; procedure, shortened: as §2
[24] = molecular target: Cyclin-dependent kinase 4 (Homo sapiens, UniProt P11802); assay: Inhibition of CDK4
[25] = Chemical stability at pH 7.4; format: physicochemical; conditions: buffer, read-out: Stability
Procedure, shortened: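 Compound was incubated with the dipeptide lysine-phenylalanine at pH 7.4. Half-life of amine adduct formation was measured.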

[26] = molecular target: Tyrosine-protein kinase BTK (Homo sapiens, UniProt Q06187); assay: Inhibition of BTK
[27] = Antitumor activity against human U87MG cells xenografted mouse administered intravenously thrice a week for two weeks; format: functional, U-87MG ATCC; conditions: U-87 MG, iv, 336 h, read-out: MED
Procedure, shortened: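 Nude mice bearing U87MG glioma xenografts; dosed iv in PBS at the stated doses and schedules for 2 weeks. Tumor growth was monitored twice weekly, and tumor volume was determined by a previously described method.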

T1 sequence (P42336 whole entry, canonical isoform): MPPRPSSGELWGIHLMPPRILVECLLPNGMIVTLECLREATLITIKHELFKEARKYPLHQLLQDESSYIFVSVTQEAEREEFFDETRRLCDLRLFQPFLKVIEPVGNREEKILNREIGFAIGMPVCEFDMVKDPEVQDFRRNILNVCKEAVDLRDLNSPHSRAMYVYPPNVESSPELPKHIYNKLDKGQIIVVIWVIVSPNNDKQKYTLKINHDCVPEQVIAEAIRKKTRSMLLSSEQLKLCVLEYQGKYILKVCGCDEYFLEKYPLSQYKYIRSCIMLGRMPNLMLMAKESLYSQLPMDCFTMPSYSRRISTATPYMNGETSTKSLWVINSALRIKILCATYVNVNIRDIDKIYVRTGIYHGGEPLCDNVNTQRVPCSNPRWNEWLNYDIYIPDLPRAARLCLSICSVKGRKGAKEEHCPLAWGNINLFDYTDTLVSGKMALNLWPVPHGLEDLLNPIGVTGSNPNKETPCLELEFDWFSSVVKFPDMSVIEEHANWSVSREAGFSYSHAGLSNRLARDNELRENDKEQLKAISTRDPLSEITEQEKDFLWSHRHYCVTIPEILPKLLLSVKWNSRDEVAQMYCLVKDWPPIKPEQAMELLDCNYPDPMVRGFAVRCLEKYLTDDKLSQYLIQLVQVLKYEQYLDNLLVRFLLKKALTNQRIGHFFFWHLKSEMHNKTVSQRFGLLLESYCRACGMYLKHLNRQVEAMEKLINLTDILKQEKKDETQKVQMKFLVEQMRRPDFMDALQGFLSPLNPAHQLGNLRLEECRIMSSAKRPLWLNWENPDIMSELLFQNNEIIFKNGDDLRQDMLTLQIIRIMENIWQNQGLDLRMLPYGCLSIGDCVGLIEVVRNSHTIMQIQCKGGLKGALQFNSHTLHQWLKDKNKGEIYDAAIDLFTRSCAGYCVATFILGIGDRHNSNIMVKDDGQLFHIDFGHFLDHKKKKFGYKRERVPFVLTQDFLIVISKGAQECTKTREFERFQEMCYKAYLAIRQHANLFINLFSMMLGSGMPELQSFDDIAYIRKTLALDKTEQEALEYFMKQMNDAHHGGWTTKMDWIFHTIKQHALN
Chain of Mitogen-activated protein kinase kinase kinase 8 (P41279 whole entry, canonical isoform): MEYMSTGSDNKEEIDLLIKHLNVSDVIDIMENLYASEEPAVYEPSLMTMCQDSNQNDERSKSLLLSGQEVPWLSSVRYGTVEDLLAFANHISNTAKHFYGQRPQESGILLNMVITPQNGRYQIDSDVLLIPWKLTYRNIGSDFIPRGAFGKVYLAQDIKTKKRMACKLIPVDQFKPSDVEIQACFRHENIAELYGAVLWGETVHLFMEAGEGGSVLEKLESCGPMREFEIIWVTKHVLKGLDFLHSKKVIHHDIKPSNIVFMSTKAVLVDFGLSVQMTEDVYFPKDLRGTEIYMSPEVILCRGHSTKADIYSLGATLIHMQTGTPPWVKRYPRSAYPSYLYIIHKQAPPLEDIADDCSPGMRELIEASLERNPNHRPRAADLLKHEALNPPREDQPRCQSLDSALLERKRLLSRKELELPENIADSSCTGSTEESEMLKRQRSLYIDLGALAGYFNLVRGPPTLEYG
Chain of Cyclin-dependent kinase 4 (P11802 whole entry): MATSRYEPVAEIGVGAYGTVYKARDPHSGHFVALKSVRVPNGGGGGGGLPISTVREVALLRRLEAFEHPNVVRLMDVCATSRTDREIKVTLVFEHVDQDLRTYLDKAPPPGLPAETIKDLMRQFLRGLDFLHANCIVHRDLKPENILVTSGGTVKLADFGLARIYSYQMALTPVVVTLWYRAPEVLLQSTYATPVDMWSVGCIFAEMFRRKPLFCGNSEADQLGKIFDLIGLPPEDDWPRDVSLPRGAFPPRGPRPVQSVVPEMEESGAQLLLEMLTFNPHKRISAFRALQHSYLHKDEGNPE
Chain of Dual specificity mitogen-activated protein kinase kinase 1 (Q02750 whole entry): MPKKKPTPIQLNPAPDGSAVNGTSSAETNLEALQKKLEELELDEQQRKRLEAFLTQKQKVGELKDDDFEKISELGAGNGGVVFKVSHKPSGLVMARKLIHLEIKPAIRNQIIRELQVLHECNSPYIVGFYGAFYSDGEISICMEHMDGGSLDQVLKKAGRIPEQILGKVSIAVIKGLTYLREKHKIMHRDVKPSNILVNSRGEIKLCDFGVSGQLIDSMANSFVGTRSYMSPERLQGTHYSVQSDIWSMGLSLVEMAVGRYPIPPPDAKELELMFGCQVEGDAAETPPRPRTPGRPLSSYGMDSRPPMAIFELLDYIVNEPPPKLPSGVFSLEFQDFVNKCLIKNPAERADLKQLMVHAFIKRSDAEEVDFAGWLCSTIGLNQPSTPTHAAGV
Chain of Tyrosine-protein kinase Lyn (P07948 whole entry): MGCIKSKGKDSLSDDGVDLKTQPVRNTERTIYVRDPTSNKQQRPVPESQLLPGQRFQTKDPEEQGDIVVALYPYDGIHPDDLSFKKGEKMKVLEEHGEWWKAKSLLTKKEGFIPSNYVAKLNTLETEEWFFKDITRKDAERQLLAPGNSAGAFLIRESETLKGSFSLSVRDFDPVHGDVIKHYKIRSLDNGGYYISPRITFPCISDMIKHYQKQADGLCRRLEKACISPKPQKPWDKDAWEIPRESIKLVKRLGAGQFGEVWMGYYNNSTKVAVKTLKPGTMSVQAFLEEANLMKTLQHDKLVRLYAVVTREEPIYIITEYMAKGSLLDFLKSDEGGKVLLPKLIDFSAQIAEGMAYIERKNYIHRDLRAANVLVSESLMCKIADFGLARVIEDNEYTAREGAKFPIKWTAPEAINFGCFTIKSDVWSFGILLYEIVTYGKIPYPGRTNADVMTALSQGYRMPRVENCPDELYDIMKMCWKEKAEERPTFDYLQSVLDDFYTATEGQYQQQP
Chain of Ribosomal protein S6 kinase beta-1 (P23443 whole entry): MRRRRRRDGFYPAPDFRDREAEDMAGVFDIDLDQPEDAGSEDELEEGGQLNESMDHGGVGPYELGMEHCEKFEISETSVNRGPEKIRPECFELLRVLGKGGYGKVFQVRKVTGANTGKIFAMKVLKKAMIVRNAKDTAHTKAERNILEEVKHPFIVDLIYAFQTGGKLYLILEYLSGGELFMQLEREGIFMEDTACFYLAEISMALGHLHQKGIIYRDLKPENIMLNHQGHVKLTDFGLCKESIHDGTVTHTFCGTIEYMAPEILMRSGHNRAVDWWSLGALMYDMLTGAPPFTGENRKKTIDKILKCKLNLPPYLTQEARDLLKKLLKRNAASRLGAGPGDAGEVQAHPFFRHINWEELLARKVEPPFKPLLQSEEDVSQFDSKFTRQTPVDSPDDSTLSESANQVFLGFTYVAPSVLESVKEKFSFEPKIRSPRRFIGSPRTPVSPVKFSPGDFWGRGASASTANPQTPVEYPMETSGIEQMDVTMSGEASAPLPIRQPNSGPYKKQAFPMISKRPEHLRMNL
Chain of RAC-alpha serine/threonine-protein kinase (P31749 whole entry, canonical isoform): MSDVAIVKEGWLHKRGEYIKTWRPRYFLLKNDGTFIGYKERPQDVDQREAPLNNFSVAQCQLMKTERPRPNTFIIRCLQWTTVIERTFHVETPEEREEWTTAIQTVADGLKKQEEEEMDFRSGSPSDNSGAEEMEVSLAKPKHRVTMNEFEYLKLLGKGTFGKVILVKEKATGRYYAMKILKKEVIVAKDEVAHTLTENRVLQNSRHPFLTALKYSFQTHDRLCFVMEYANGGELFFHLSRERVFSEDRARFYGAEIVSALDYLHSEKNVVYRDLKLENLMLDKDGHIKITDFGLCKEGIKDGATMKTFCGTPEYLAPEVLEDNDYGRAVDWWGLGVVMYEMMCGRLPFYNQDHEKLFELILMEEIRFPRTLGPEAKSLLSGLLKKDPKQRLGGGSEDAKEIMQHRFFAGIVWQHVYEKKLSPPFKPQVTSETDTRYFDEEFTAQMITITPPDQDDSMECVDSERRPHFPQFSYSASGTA
Chain of MAP kinase-activated protein kinase 2 (P49137 whole entry): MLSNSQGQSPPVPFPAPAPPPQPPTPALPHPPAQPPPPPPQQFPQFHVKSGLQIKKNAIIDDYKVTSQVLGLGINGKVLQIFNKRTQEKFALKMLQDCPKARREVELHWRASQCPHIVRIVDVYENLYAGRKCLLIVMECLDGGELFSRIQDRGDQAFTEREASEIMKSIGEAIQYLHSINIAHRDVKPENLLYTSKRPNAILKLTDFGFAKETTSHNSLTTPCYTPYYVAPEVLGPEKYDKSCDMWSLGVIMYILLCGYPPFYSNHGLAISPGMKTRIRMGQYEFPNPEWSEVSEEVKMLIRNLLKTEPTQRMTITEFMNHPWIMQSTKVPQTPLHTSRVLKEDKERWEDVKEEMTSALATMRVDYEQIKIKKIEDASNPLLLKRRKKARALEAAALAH
Chain of Tyrosine-protein kinase BTK (Q06187 whole entry): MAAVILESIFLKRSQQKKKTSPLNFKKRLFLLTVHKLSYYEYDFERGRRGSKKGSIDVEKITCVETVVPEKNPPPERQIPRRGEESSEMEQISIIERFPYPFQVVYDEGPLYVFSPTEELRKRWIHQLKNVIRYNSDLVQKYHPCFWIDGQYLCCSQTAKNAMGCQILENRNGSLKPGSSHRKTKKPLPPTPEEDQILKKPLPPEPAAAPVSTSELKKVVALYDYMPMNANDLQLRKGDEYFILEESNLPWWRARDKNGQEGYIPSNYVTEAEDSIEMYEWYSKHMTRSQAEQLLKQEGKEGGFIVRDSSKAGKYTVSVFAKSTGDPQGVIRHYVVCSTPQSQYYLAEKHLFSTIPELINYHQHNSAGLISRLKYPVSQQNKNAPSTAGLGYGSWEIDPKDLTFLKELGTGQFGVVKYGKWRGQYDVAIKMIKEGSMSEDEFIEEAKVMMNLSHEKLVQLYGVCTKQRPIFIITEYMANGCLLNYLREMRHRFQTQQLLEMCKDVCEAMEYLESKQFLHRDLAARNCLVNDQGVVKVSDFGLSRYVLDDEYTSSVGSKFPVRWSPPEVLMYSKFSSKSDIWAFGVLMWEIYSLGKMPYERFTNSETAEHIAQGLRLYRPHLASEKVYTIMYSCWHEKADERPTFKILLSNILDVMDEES

Row | Structure (SMILES) | IC50 [1] [µM] | IC50 [2] [µM] | IC50 [5] [µM] | IC50 [7] [µM] | IC50 [8] [µM] | half-life [9] [min] | IC50 [10] [µM] | minimal effective dose [11] [mg/kg] | IC50 [12] [µM] | IC50 [13] [µM] | minimal effective dose [15] [mg/kg] | IC50 [16] [µM] | IC50 [20] [µM] | IC50 (LNCaP) [µM] | IC50 [21] [µM] | IC50 [22] [µM] | IC50 [24] [µM] | half-life [25] [min] | further results
1 | COC[C@H]1OC(=O)/C(=C/N(C)CCCN(C)C)C2=C(O)C(=O)C3=C([C@H](OC(C)=O)C[C@]4(C)[C@@H](O)CC[C@@H]34)[C@]21C | > 30 | > 200 | 2.92 | > 10 | > 30 | 30 | > 10 | < 1.25 | > 10 | > 10 | 2.5 | > 40 | 0.064 | 0.389 | > 10 | > 30 | > 50 |  | solubility [3]: > 10000 µg/mL; Vd [4]: 0.7 L/kg; Activity [6]: Active; IC50 [14]: 0.013 µM; IC50 [17]: 0.011 µM; clearance [18]: 50 mL/min/kg; IC50 [19]: 8 µM; Activity [23]: Active
2 | CCN(/C=C1/C(=O)O[C@H](COC)[C@@]2(C)C1=C(O)C(=O)C1=C2[C@H](OC(C)=O)C[C@]2(C)[C@@H](O)CC[C@@H]12)CC |  |  | 14 |  |  |  |  |  |  |  |  |  | 0.382 | 0.16 |  |  |  | 57 | 
3 | COC[C@H]1OC(=O)c2coc3c2[C@@]1(C)C1=C(C3=O)[C@@H]2CC[C@H](O)[C@@]2(C)C[C@H]1OC(C)=O |  |  | 0.193 |  |  | 4 |  |  |  |  |  |  | 0.0027 | 1.46 |  |  |  | 4 | 
4 | COC[C@H]1OC(=O)/C(=C/N(CCO)C(C)(C)C)C2=C(O)C(=O)C3=C([C@H](OC(C)=O)C[C@]4(C)[C@@H](O)CC[C@@H]34)[C@]21C | > 30 | > 200 | 28.6 | > 10 | > 30 |  | > 10 | 7.5 | > 10 | > 10 | 15 | > 40 | 1.11 | 0.128 | > 10 | > 30 | > 50 |  | IC50 [26]: > 10 µM; minimal effective dose [27]: 5 mg/kg
